Screening results deposited in PubChem by The Scripps Research Institute Molecular Screening Center.
MC4R antagonist = human MC4R antagonism in cAMP assay | inhibition, % at 6.5 µM | MC4R-expressing cells, MTII-stimulated cAMP, LANCE TR-FRET | 360,000 compounds, 0.48% hits | P32245;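 active means inhibition above its plate's cutoff, the mean of tested wells on that plate plus 3 SD, cut at about 29% in these data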;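 further: 0% = Melanotan II alone and 100% = Melanotan II plus saturating MCL0020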
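Material: human MC4R-expressing U2OS cells. Probe or stimulus: Melanotan II challenge. Dosing: 6.5 µM single dose. Times: 30-min compound, 1-h challenge, 1-h detection, room temperature. Technique: TR-FRET with Eu-cAMP and labeled anti-cAMP, 671 nm. Replication: singlicate.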
NOD2 RIPK2 PPI = blocks binding of human NOD2 to RIPK2; CHO BLA complementation NOD2-RIPK2, CCF4 ratio; 360,000 compounds, 0.38% hits; AID 624267; inhibition, % at 4.98 µM; in the data active means inhibition above about 21%;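 further: 0% = vehicle only and 100% = reference blocker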
Target sequence (O43353 whole entry, looked up): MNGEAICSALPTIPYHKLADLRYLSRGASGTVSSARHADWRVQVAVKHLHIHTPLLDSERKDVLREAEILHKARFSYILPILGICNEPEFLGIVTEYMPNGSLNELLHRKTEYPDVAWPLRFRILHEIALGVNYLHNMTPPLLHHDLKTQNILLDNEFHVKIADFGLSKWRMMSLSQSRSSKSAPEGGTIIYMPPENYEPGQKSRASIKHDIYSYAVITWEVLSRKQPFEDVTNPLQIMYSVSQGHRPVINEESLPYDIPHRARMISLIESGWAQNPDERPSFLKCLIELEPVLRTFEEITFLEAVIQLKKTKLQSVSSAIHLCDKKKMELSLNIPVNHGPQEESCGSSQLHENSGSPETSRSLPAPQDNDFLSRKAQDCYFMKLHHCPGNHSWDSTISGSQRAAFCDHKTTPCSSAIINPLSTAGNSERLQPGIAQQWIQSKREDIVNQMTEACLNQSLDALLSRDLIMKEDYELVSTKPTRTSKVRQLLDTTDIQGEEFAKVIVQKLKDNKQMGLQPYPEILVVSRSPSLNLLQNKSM
MC4R barr agon = human MC4R agonism via beta-arrestin; P32245; U2OS MC4R beta-arrestin complementation, luminescence; percent of melanotan II response, DMSO zero; activation, % at 8.9 µM; 360,000 compounds, 0.98% hits; AID 540308;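 active means activation above a per-plate cutoff, the mean activation of sample wells on that plate plus 3 SD, cut at about 8% in these data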
TLR4-MyD88 BLA = TLR4-MyD88 interaction inhibition in cells | 200,000 compounds, 0.18% hits | AID 861 | inhibition, % at 8.4 µM | O00206+Q99836 | HeLa CL3-4 TLR4/MyD88 BLA complementation, FRET ratio; in the data active means inhibition above about 25%;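 further: 0% = vehicle and 100% = reference inhibitor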
TLR9-MyD88 inh = TLR9-MyD88 interaction inhibition; Q9NR96+Q99836; CHO BLA complementation TLR9-MyD88, CCF4 FRET ratio; inhibition, % at 4.98 µM; 340,000 compounds, 0.21% hits; AID 504734;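 active means inhibition above the mean over all tested compounds plus 3 SD, cut at about 21% in these data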;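 further: 0% = DMSO only wells and 100% = clavulanate BLA inhibitor control wells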
MC4R barr conf = human MC4R beta-arrestin agonism confirmation; shares compounds with MC4R barr agon; U2OS MC4R beta-arrestin recruitment, luminescence; scaled DMSO 0%, Melanotan II 100%; activation, % at 8.9 µM; 2,400 compounds, 31% hits;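 active means mean activation across replicates above the hit cutoff set in the earlier primary screen, cut at about 8% in these data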
MOR-DOR barr ag = counter-screen for MC4R agonists: agonists of mu-delta opioid heterodimer | shares compounds with MC4R barr agon | U2OS PathHunter beta-arrestin, beta-gal luminescence; percent of deltorphin B response, DMSO zero | activation, % at 9.2 µM | 2,400 compounds, 5.8% hits | AID 602194;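 active means mean activation across replicates exceeds the hit threshold derived in the earlier primary screen, cut at about 18% in these data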;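 further: 100% = deltorphin B at 0.9 µM final and 0% = DMSO alone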
* hit, by the source's call; nt = no result given; ! = not active in a repeat. Hits are enriched below; roughly 1.8% of the tested compounds scored in any of these assays.

SMILES	MC4R antagonist	NOD2 RIPK2 PPI	MC4R barr agon	TLR4-MyD88 BLA	TLR9-MyD88 inh	MC4R barr conf	MOR-DOR barr ag
Cc1c(Br)c([N+](=O)[O-])nn1CCCC(=O)Nc1sc2c(c1C#N)CCC2	9.4	-0.6	-0.3	1.2	1.0	nt	nt
CC(=O)Nc1cc(-c2ccc(N)cc2)cn2c(-c3cccc(C(F)(F)F)c3)cnc12	16.5	12.9	11.2*	nt	nt	12.4*	2.8
CSc1nnnn1-c1c(C)cccc1C	-1.1	-4.2	-1.1	nt	1.4	nt	nt
CC(=O)Nc1cc(-c2cccc(C(=O)N(C)C)c2)cn2c(-c3cccc(C(F)(F)F)c3)cnc12	11.6	3.4	7.3	nt	nt	nt	nt
COc1ccccc1C(=O)NCCC(=O)OCC(=O)Nc1ccc(S(N)(=O)=O)cc1	22.0	1.2	1.5	nt	-2.1	nt	nt
Cn1nc(C(=O)Nc2cccc(Cl)c2)cc1C(=O)Nc1cccc(Cl)c1	25.1	-2.9	14.3*	nt	3.1	2.3	6.9
CCN1CCN(Cc2ccc(NC(=O)c3cc(NC(=O)c4cc5cccc(OC)c5o4)cc(OC)c3)cc2C(F)(F)F)CC1	-0.3	13.2	28.6*!	nt	3.0	37.0*	7.3
O=C(c1ccccc1NS(=O)(=O)c1cccc(C(F)(F)F)c1)N1CCc2ccccc21	16.0	-8.1	10.2*	0.9	-4.0	0.9	6.3
CN1C(=O)C(=O)/C(=C(/O)c2ccc(Br)cc2)C1c1ccc(F)cc1 (centres undefined)	4.5	8.2	0.3	nt	-8.4	nt	nt
Cc1cccc(N(C(=O)C(F)(F)F)C(C(=O)NC2CCCCC2)c2cccs2)c1 (centres undefined)	14.4	0.7	20.0*	0.9	-6.5	6.7	9.6
CCc1c(C)[nH]c(C(=O)OCc2ccccc2)c1C	-0.9	0.4	10.2*	-7.9	-3.8	1.1	8.0
Cc1ccc(S(=O)(=O)n2cnc3cc([N+](=O)[O-])ccc32)cc1C	4.1	-2.5	-1.9	-14.7	1.9	nt	nt
CCc1ccc(NC(=O)COc2ccc(/C=C(/C#N)c3nc4ccccc4[nH]3)cc2OC)cc1	0.7	-0.9	69.4*	-6.6	2.8	17.1*	23.4*
COc1ccc(C(=O)NC2CCN(C(=O)NCc3ccccc3)CC2)cc1	5.6	-14.7	-1.5	nt	8.7	nt	nt
COc1ccccc1C(CNC(=O)CSc1ccc2ccccc2c1)N(C)C (centres undefined)	0.8	-8.5	-3.0	nt	-6.5	nt	nt
CN(C)C(=O)/C(C#N)=C\c1cc(Br)c(Sc2ccc(Cl)cc2)o1	4.6	-3.5	13.8*	1.6	-4.7	0.0	5.6
COC(=O)c1cccc(NC(=S)Nc2cc(Cl)ccc2OC)c1	-0.7	1.3	-1.5	5.0	7.2	nt	nt
O=C(CCCCCNc1nc(=S)[nH]c2ccccc12)NCc1ccccc1Cl	nt	nt	nt	-10.4	nt	nt	nt
CCc1ccc(C2CC(c3ccc(F)cc3)Nc3nc(N)nn32)cc1 (centres undefined)	3.8	3.8	24.7*	-1.9	7.5	17.3*	0.9
Cc1onc(-c2ccccc2)c1C(=O)Nc1nc(-c2cc(F)ccc2F)cs1	-6.0	-2.4	33.8*	-8.3	3.4	7.6	5.6
CCCNC(=O)c1cc(C2CCCCN2C(=O)c2cccs2)on1 (centres undefined)	13.8	-0.1	-3.3	nt	nt	nt	nt
Cn1c(CC(=O)NNC(=O)c2cccnc2)nc2ccccc21	-4.2	0.1	-0.5	nt	1.0	nt	nt
O=C(O)c1ccccc1C(=O)N1CCc2c([nH]c3ccccc23)C1C(F)(F)F (centres undefined)	-5.1	1.4	-0.8	nt	nt	nt	nt
O=C(NCc1ccc(-c2csnn2)cc1)c1cc(Cl)cc(Cl)c1	2.4	7.0	12.5*	nt	-8.1	2.0	4.4
CC(C)(C)c1ccc(S(=O)(=O)NCCOCC(F)(F)C(F)F)cc1	-4.1	7.5	12.6*	-8.6	9.8	1.0	12.8
SMILES	MC4R antagonist	NOD2 RIPK2 PPI	MC4R barr agon	TLR4-MyD88 BLA	TLR9-MyD88 inh	MC4R barr conf	MOR-DOR barr ag
COc1ccc(NC(=O)c2cc(-c3ccco3)on2)c(OC)c1	11.4	-3.3	10.3*	nt	0.7	0.8	8.4
Cc1cc(C)c(CN2CCC(N3CCC(C(=O)NCC4CCCO4)CC3)CC2)cc1C (centres undefined)	7.9	-4.2	-0.9	nt	-3.1	nt	nt
COc1ccc(NC(=O)c2cc(-c3ccccn3)nc3c(C)cc(C)cc23)c(C)c1	19.9	-10.3	11.6*	nt	-10.5	2.9	3.4
NC(Cc1ccc(C(F)(F)F)cc1)c1csc(Nc2cc(NCc3ccco3)ncn2)n1 (centres undefined)	8.2	5.7	12.1*	nt	nt	43.4*	25.8*
CC(C)S(=O)(=O)CC(=O)c1ccc(Cl)cc1	-5.7	-4.8	1.6	-3.6	-1.2	nt	nt
COc1ccc(S(=O)(=O)N2CCC(C(=O)NCC3CC3)CC2)cc1	-4.2	-2.8	-1.2	nt	2.4	nt	nt
CCOC(=O)CSc1[nH]c2cc(OC)ccc2c1[N+](=O)[O-]	16.0	0.5	-4.0	8.1	0.2	nt	nt
CCOC(=O)c1oc2ccc(S(=O)(=O)N3CCC(C)CC3)cc2c1C	4.5	-2.5	12.6*	-1.8	-13.4	-1.3	5.4
NS(=O)(=O)c1ccc(NC(=S)N2CCN(c3ccc(Cl)c(Cl)c3)CC2)cc1	-2.7	-5.5	11.6*	2.8	3.1	-2.6	3.0
Cc1ccc(N2CCN(C3=NC(=O)/C(=C\c4cn[nH]c4-c4ccccc4)S3)CC2)cc1	7.6	-9.7	18.1*	-2.5	-7.2	4.4	2.9
O=C1N=C(N2CCC(Cc3ccccc3)CC2)S/C1=C/c1cn[nH]c1-c1ccccc1	4.5	6.1	2.1	-4.6	5.6	nt	nt
N#Cc1c(N)nc(-c2ccccc2)nc1-c1ccccc1	-2.9	-15.4	12.7*	3.1	-0.9	0.4	6.5
C[C@H]1CN([C@@H](C)CO)C(=O)CCCn2cc(nn2)CO[C@@H]1CN(C)S(=O)(=O)c1ccc(Cl)cc1	-3.2	-4.1	1.0	nt	-2.5	nt	nt
Cc1cnc(NC(=O)CSc2nnc(Cc3ccccc3)n2C)s1	0.8	-7.1	-0.6	2.2	-4.6	nt	nt
COc1cccc(NC(=O)CSc2nc3ccsc3c(=O)n2-c2ccc(C(=O)O)cc2)c1	-2.9	5.3	-1.4	-0.8	2.4	nt	nt
COC(=O)c1c(C)[nH]c(C(=O)OCc2ccc(F)cc2)c1C	-1.5	-1.1	11.9*	11.2	-14.8	1.1	6.8
CCn1c2ccccc2c2cc(NC(=O)COc3ccccc3)ccc21	-6.6	1.3	25.9*	-21.3	7.4	2.2	3.4
Cc1nn(-c2nc3ccccc3s2)c(C)c1Oc1ccccc1O	2.5	-11.7	21.9*	-0.3	-0.2	-0.1	4.7
COC(=O)c1c(NC(=O)C(C)(C)C)sc2c1CCN(Cc1ccccc1)C2	-9.1	-20.3	11.4*	nt	-8.5	5.8	5.1
Cc1c(C(=O)Nc2ccc(C(F)(F)F)cc2)sc2ncn(CC(=O)N3CCN(c4ccccn4)CC3)c(=O)c12	-4.8	-8.2	14.3*	nt	-2.8	5.0	9.2
